Bioassay records (PubChem)
Thrombin inh: human alpha-thrombin inhibitors, primary screen, counter-screen for coagulation protease inhibitor project, biochemical, 1536-well, fluorogenic AMC substrate; Prothrombin (Homo sapiens), P00734; Boc-VPR-AMC fluorogenic substrate cleavage; inhibition, % at 5 µM; actives 0.26% (n = 220,000); AID 1046, 2008;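 active = inhibition at or above 40%; inactive = inhibition below 40%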
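Test system: human alpha-thrombin; medium: pH 7.5 Tris-saline with Tween 20; times: reaction at room temperature; signal: AMC fluorescence at 355 nm excitation and 460 nm emission; also added: Boc-VPR-AMC substrate, 15 µM final; dosing: one concentration per compound, 5 µM, with 0.2% DMSO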
KLK5 inh: human KLK5 protease inhibitors, primary screen, biochemical, 1536-well; Kallikrein-5 (Homo sapiens), Q9Y337; inhibition, % at 5 µM; recombinant hK5, fluorogenic AMC substrate cleavage; AID 873, 2007; actives 0.59% (n = 210,000);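 active = inhibition of 40% or more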
Furin inhibitor: human furin inhibitors, primary screen, biochemical, fluorescence intensity. AID 463115, 2010. inhibition, % at 20 µM or 30 µM. purified furin, fluorogenic substrate cleavage. actives 0.061% (n = 220,000). P09958; in the data active = inhibition above about 25%
FXIIa inh 1536: human FXIIa protease inhibitors, primary screen, biochemical, 1536-well | actives 0.3% (n = 220,000) | purified FXIIa, Boc-QGR-AMC fluorogenic substrate, 2 h | Coagulation factor XII (Homo sapiens), P00748 | inhibition, % at 5 µM; in the data active = inhibition above about 40%
FXIa inh 1536: human FXIa protease inhibitors, primary screen, biochemical, 1536-well; purified FXIa, Boc-Glu-Ala-Arg-AMC fluorogenic substrate; inhibition, % at 5 µM; actives 0.14% (n = 220,000);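 active = inhibition of at least 40%; inactive = inhibition below 40%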;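 also: fluorescence of freed AMC excited at 355 nm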
Each line names hits and unclear results; the compound was inactive in the other large screens. Only some compounds are listed: those with a hit (about 1.1% of all), similar ones and a draw of the others.

O=C(Nc1nc2c(cc3c4c(cccc42)CC3)s1)c1ccccc1Cl	none
Cc1cc(C)c(C2=NOC3C4CCC(C4)C23)c(C)c1 (stereo not given)	none
Cc1c(NC(=O)c2ccc(-c3ccccc3)cc2)cccc1C(=O)O	none
CCCNc1nc(C)c(C(C)=O)cc1C#N	none
c1coc(-c2nc3ccccc3nc2-c2ccco2)c1	FXIIa inh 1536 45
CCC(=O)n1nc(-c2cccnc2)nc1NCc1ccc(F)cc1	none (no result: Thrombin inh)
O=C(Nc1ncc(Cc2ccccc2)s1)c1cccs1	FXIIa inh 1536 42
Cc1ccc(S(=O)(=O)N(Cc2ccccc2)c2ccccc2C(=O)Nc2ccccc2C(=O)NCc2ccco2)cc1	none
COCCCNC(=O)/C(=C\c1cccn1C)NC(=O)c1cccs1	Thrombin inh 50
CS(=O)(=O)N(CC(=O)NCc1ccco1)Cc1ccc(Cl)cc1	KLK5 inh 78
COc1cc(N2CCCC2)c(OC)cc1/C=C(/C#N)c1ccc(Br)cc1	KLK5 inh 50
CCc1cccc(NC(=O)c2cc(S(=O)(=O)N(C)C)ccc2N2CCCC2)c1	none
Cn1c(C(=O)N2CCCC(C(=O)NCCc3ccccc3)C2)cc2sccc21 (stereo not given)	none
CCOC(=O)N1CCC(Nc2ccc(N3C(=O)C4CCCCC4C3=O)cc2[N+](=O)[O-])CC1 (stereo not given)	none (no result: KLK5 inh)
CCC(=O)Nc1cccc(C(=O)OCc2cccc([N+](=O)[O-])c2)c1	Thrombin inh 41, KLK5 inh 68
O=C(CN1C(=O)c2cccc3cccc1c23)NCc1ccc2c(c1)OCO2	KLK5 inh 41, FXIIa inh 1536 105
CCN(CC)c1ccc(/C=C(\C#N)C(=O)NCc2ccco2)cc1	KLK5 inh 64.5
CCCc1nc2ccccc2c(C(=O)OCC(=O)N2CCc3ccccc32)c1CC	KLK5 inh 58
Cc1c(N(C)C(=O)C2CCCN2S(=O)(=O)c2ccccc2)c(=O)n(-c2ccccc2)n1C (stereo not given)	Thrombin inh 104, KLK5 inh 71
Cn1c(SCC(=O)c2ccc3c(c2)NC(=O)CO3)nc2ccccc21	Thrombin inh 53
N/C(=N\OC(=O)c1ccc(Cl)cc1Cl)c1ccccn1	KLK5 inh 53
CCOc1ccc(CCNC(=O)c2cccc(N3CCCC3=O)c2)cc1OCC	none
O=C(c1ccccc1)c1ccc2nc(-c3ccco3)c(-c3ccco3)nc2c1	none
CCOC(=O)c1cc(C)sc1/N=C/C1C(=O)CCCC1=O	Furin inhibitor 37
O=C(CSc1nc(-c2ccccc2)nn1C(=O)c1ccccc1)Nc1cccc([N+](=O)[O-])c1	Thrombin inh 57
Cc1ccc(N2CC(C)Cn3c2nc2c3c(=O)n(CC(=O)OCc3ccccc3)c(=O)n2C)cc1C (stereo not given)	KLK5 inh 44
CC(C)(C)c1ccc(OCc2nc(-c3ccccn3)no2)c(Br)c1	KLK5 inh 43.7
NC(=O)c1ccsc1NC(=O)CSc1nnc(C2CC2)n1Cc1ccccc1	Thrombin inh 59, KLK5 inh 48
CC(C)CCn1c(Sc2nc3ccccc3o2)nc2c1c(=O)[nH]c(=O)n2C	none
N#Cc1cnn(Cc2ccccc2)c1N	none
O=C(O)CC(NC(=O)C(c1ccccc1)c1ccccc1)c1cccc([N+](=O)[O-])c1 (stereo not given)	none
COCCNC(=O)C(c1ccc(C)o1)N(C(=O)c1snc(C(N)=O)c1N)c1ccc(C)cc1 (stereo not given)	none
Cc1ccc(NC(=O)CSc2nnc(COc3ccc(C#N)cc3)n2-c2ccccc2)cc1C	KLK5 inh 45.5
N/C(=N\S(=O)(=O)c1ccccc1)c1ccc([N+](=O)[O-])cc1	Thrombin inh 48
Cc1cccc(N2N=C(C(=O)N3CC(=O)Nc4ccccc43)CCC2=O)c1	FXIIa inh 1536 44
Cc1cccc(NC2SC(=O)N(c3ccccc3)C2=O)c1 (stereo not given)	KLK5 inh 80
Cn1c(CCNC(=O)c2ccccc2)nc2cc(NC(=O)C3CCCCC3)ccc21	none
CNC(=O)CCCCC(=O)N/N=C/c1ccc(Cl)cc1Cl	none
CCOC(=O)CSc1nnc(-c2ccc(OC)cc2)n1CC	KLK5 inh 77.5
Cc1nc2sccn2c1-c1csc(NCc2ccccc2)n1	none
CCCCn1c(=O)c(CC(C)=O)nc2ccccc21	none
O=C(c1ccc(-c2ccccc2)cc1)N1CCN(c2ccccn2)CC1	none
Nc1c(C(=O)NCc2cccnc2)sc(=S)n1-c1ccccc1	FXIIa inh 1536 42
CCOC(=O)c1c(/N=C/C2=C(O)CC(C)(C)CC2=O)sc2c1CCCC2	none
CCOC(=O)c1cc(C)sc1/N=C/C1=C(O)CCCC1=O	Furin inhibitor 36
